How the values were obtained:
[1] = test system: Plasma; assay: Drug level in mouse plasma treated with (R)-3-(5-fluoro-1H-indol-3-yl)pyrrolidine-2,5-dione after 48 hrs; assay type: ADME, cell-free
Method in brief: (§1)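 (R)-enantiomer incubated for 48 h in phosphate-buffered saline (pH 7.4) or in mouse, rat, dog or acidified dog plasma. The (R)-enantiomer remaining and (S)-enantiomer formed were quantified (%) by chiral LC/MS-MS.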

[2] = test system: Plasma; assay: Drug level in dog plasma treated with (R)-3-(5-fluoro-1H-indol-3-yl)pyrrolidine-2,5-dione after 48 hrs; assay type: ADME, cell-free, Canis lupus familiaris; method in brief: as §1
[3] = Fraction unbound in human plasma after 48 hrs; assay type: ADME, cell-free
[4] = test system: Plasma; assay: Drug level in rat plasma treated with (R)-3-(5-fluoro-1H-indol-3-yl)pyrrolidine-2,5-dione after 48 hrs; assay type: ADME, cell-free; method in brief: as §1
[5] = test system: Plasma; assay: Drug level in dog acidified plasma treated with (R)-3-(5-fluoro-1H-indol-3-yl)pyrrolidine-2,5-dione after 48 hrs; assay type: ADME, cell-free, Canis lupus familiaris; method in brief: as §1
[6] = test system: Cynomolgus monkey; assay: Drug level in cynomolgus monkey treated with (R)-3-(5-fluoro-1H-indol-3-yl)pyrrolidine-2,5-dione at 10 mg/kg, po; assay type: ADME, organism-based, Macaca fascicularis; settings: in vivo
Method in brief: (§2)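 (R)-enantiomer or racemate dosed orally at 10 mg/kg to monkeys. Total plasma concentrations of each enantiomer were followed over time.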

[7] = Drug level in phosphate buffer saline at pH 7.4 treated with (R)-3-(5-fluoro-1H-indol-3-yl)pyrrolidine-2,5-dione after 48 hrs; method in brief: as §1
[8] = target: Indoleamine 2,3-dioxygenase 1 (Homo sapiens, UniProt P14902); assay: Inhibition of human recombinant IDO-1 using L-Trp as substrate after 15 mins by PDMAB-based assay
[9] = target: Cytochrome P450 2C9 (Homo sapiens, UniProt P11712); assay: Inhibition of CYP2C9 (unknown origin); assay type: ADME
[10] = Fraction unbound in human plasma; assay type: ADME, cell-free
Method in brief: (§3)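 Racemate incubated with plasma from preclinical species and humans. The unbound fraction of the (R)-enantiomer was determined.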

[11] = Volume of distribution at steady state in mouse; assay type: ADME, organism-based; settings: in vivo, read-out: Vdss
Method in brief: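 Single 1 mg/kg IV dose of the racemate to male CD-1 mice (n=3). The plasma active enantiomer was quantified by chiral LC-MS/MS, and Vss was taken from the plasma concentration–time profile.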

[12] = Efflux ratio of apparent permeability across human Caco2 cells; assay type: ADME, cell-based; settings: Caco-2
[13] = Oral bioavailability in mouse at 5 mg/kg; assay type: ADME, organism-based; settings: in vivo
[14] = Intrinsic clearance in human microsomes; assay type: ADME, Microsome
[15] = target: T1, Cytochrome P450 1A2 (Homo sapiens, UniProt P05177); assay: Inhibition of CYP1A2 (unknown origin); assay type: ADME
T1 sequence (P05177 whole entry): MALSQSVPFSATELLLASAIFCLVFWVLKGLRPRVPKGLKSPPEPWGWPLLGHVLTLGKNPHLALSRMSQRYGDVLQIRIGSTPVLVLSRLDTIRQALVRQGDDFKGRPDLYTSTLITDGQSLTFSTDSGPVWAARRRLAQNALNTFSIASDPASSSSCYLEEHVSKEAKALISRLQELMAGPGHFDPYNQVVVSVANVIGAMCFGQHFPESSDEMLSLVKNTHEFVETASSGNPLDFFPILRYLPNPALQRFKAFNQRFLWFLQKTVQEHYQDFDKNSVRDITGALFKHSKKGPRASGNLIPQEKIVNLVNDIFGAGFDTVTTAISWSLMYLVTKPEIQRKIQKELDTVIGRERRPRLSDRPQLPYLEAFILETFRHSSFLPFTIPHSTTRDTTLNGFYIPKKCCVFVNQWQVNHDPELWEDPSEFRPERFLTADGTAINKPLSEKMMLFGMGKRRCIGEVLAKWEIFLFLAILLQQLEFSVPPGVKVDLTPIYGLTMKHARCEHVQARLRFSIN

[16] = Apparent permeability across human Caco2 cells; assay type: ADME, cell-based; settings: Caco-2
[17] = Clearance in mouse; assay type: ADME, organism-based; settings: in vivo
[18] = target: Cytochrome P450 3A4 (Homo sapiens, UniProt P08684); assay: Inhibition of CYP3A4 (unknown origin); assay type: ADME
[19] = Oral bioavailability in mouse at 30 mg/kg; assay type: ADME, organism-based; settings: in vivo
[20] = target: Cytochrome P450 2C19 (Homo sapiens, UniProt P33261); assay: Inhibition of CYP2C19 (unknown origin); assay type: ADME
[21] = Fraction unbound in mouse plasma; assay type: ADME, cell-free; method in brief: as §3
[22] = target: Cytochrome P450 2D6 (Homo sapiens, UniProt P10635); assay: Inhibition of CYP2D6 (unknown origin); assay type: ADME
[23] = Half life in mouse; assay type: ADME, organism-based; settings: in vivo
[24] = Intrinsic clearance in mouse microsomes; assay type: ADME, Microsome
[25] = test system: Cynomolgus monkey; assay: Drug metabolism in cynomolgus monkey assessed as (S)-3-(5-fluoro-1H-indol-3-yl)pyrrolidine-2,5-dione formation at 10 mg/kg, po; assay type: ADME, organism-based, Macaca fascicularis; settings: in vivo; method in brief: as §2
[26] = test system: Cynomolgus monkey; assay: AUC (infinity) in cynomolgus monkey assessed as (S)-3-(5-fluoro-1H-indol-3-yl)pyrrolidine-2,5-dione at 1 mg/kg, iv; assay type: ADME, organism-based, Macaca fascicularis; design: dose 1 mg/kg, route intravenous, time infinity; settings: in vivo
Method in brief: (§4)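 Pure active (R)-enantiomer given IV at 1 mg/kg to rat, dog and monkey. Exposure (AUCinf) of the (R)- and (S)-enantiomers measured; their AUC ratio reported as an index of in vivo interconversion.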

[27] = Inhibition of dog IDO-1 using tryptophan as substrate after 22 mins by LC-MS/MS method
[28] = AUC (infinity) in rat at 1 mg/kg, iv; assay type: ADME, organism-based; design: dose 1 mg/kg, time infinity, route intravenous; settings: in vivo
[29] = Chemical stability in phosphate buffer saline at pH 7.4 assessed as parent compound remaining after 48 hrs; assay type: physicochemical; settings: phosphate buffered saline, read-out: Stability; method in brief: as §1
[30] = Metabolic stability in rat plasma assessed as parent compound remaining after 48 hrs; assay type: ADME, cell-free; settings: read-out: Stability
Method in brief: (§5)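 Active enantiomer incubated 48 h in mouse, dog or rat plasma, or in dog plasma that had been acidified; remaining enantiomer and formed antipode measured by chiral LC/MS-MS.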

[31] = AUC (infinity) in dog at 1 mg/kg, iv; assay type: ADME, organism-based, Canis lupus familiaris; design: dose 1 mg/kg, route intravenous, time infinity; settings: in vivo
[32] = Metabolic stability in mouse plasma assessed as parent compound remaining after 48 hrs; assay type: ADME, cell-free; settings: read-out: Stability; method in brief: as §5
[33] = AUC (infinity) in cynomolgus monkey at 1 mg/kg, iv; assay type: ADME, organism-based, Macaca fascicularis; design: dose 1 mg/kg, route intravenous, time infinity; settings: in vivo
[34] = Metabolic stability in dog plasma assessed as parent compound remaining after 48 hrs; assay type: ADME, cell-free, Canis lupus familiaris; settings: read-out: Stability; method in brief: as §5
[35] = test system: Canis familiaris; assay: AUC (infinity) in dog assessed as (S)-3-(5-fluoro-1H-indol-3-yl)pyrrolidine-2,5-dione at 1 mg/kg, iv; assay type: ADME, organism-based, Canis lupus familiaris; design: dose 1 mg/kg, route intravenous, time infinity; settings: in vivo; method in brief: as §4
[36] = Drug metabolism in human hepatocytes in presence of CYP inhibitor ABT; assay type: ADME, cell-based, Hepatocyte; settings: with ABT (CYP inhibitor), read-out: Drug metabolism
[37] = target: Indoleamine 2,3-dioxygenase 1 (Mus musculus, UniProt P28776); assay: Inhibition of mouse IDO-1 using tryptophan as substrate after 22 mins by LC-MS/MS method
[38] = test system: Rattus norvegicus; assay: AUC (infinity) in rat assessed as (S)-3-(5-fluoro-1H-indol-3-yl)pyrrolidine-2,5-dione at 1 mg/kg, iv; assay type: ADME, organism-based; design: dose 1 mg/kg, time infinity, route intravenous; settings: in vivo; method in brief: as §4
[39] = Drug metabolism in human hepatocytes in absence of CYP inhibitor ABT; assay type: ADME, cell-based, Hepatocyte; settings: read-out: Drug metabolism
[40] = Metabolic stability in dog acidified plasma assessed as parent compound remaining after 48 hrs; assay type: ADME, cell-free, Canis lupus familiaris; settings: read-out: Stability; method in brief: as §5

Sequence of Indoleamine 2,3-dioxygenase 1 (Homo sapiens, UniProt P14902) (P14902 whole entry): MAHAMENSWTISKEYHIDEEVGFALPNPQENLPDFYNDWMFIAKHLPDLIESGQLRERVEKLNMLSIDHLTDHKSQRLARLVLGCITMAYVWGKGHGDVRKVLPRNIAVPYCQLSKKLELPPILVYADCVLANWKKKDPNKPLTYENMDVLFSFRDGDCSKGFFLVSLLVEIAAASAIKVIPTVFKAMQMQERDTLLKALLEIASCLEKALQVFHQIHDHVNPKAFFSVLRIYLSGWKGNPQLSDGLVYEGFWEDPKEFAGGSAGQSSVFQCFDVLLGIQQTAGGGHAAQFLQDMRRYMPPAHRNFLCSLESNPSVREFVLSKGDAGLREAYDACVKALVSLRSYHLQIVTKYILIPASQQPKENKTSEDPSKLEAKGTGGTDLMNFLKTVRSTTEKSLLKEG
Sequence of Cytochrome P450 2C19 (P33261 whole entry): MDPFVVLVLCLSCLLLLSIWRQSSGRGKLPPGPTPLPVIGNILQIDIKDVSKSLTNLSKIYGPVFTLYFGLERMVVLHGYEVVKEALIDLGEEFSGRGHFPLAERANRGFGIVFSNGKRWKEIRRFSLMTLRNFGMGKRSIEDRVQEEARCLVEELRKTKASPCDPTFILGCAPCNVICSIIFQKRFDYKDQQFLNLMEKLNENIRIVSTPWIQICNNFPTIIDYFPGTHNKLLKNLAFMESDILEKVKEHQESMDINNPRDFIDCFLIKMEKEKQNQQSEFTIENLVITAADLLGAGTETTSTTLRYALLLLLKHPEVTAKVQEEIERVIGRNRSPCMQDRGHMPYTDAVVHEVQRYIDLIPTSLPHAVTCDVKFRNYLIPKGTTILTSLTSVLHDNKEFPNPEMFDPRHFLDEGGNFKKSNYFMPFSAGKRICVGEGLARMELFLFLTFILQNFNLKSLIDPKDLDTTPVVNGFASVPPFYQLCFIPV
Sequence of Cytochrome P450 2C9 (P11712 whole entry): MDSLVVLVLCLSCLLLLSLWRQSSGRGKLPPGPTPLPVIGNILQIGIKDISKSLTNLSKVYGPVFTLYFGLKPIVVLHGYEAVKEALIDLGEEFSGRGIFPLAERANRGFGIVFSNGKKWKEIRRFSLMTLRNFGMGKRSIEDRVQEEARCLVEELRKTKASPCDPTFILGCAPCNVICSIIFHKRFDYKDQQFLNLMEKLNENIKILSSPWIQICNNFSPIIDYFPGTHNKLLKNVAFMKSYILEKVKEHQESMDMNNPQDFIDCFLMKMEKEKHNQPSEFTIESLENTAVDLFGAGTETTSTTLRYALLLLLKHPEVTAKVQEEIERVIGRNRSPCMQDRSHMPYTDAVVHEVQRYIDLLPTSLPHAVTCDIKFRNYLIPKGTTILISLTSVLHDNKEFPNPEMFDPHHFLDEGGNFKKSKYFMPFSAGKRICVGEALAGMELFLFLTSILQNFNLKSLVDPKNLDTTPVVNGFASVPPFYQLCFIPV
Sequence of Cytochrome P450 3A4 (P08684 whole entry): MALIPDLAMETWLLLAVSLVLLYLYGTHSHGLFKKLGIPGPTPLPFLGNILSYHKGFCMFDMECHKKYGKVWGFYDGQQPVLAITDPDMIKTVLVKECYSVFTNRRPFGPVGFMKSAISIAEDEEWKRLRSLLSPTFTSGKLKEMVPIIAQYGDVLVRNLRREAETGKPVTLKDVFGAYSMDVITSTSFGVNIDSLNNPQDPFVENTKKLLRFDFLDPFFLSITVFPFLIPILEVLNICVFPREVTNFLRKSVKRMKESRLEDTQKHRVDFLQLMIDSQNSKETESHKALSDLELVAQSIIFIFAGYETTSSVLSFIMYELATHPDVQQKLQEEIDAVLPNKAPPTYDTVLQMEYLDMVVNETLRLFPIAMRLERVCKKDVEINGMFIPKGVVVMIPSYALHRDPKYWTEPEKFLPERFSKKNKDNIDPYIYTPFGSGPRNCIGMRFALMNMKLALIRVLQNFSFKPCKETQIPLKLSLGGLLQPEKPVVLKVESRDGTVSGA
Sequence of Indoleamine 2,3-dioxygenase 1 (Mus musculus, UniProt P28776) (P28776 whole entry): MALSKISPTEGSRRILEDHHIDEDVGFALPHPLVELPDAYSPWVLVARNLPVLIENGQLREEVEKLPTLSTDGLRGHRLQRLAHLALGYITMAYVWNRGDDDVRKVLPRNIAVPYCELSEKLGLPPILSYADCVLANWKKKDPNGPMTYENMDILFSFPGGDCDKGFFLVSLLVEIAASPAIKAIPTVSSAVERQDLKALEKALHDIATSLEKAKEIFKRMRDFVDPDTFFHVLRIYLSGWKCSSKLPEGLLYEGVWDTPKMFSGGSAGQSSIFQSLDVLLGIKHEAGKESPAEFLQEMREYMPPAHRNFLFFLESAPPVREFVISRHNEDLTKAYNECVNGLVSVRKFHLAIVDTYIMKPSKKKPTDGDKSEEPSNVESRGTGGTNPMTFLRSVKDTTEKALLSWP
Sequence of Cytochrome P450 2D6 (P10635 whole entry): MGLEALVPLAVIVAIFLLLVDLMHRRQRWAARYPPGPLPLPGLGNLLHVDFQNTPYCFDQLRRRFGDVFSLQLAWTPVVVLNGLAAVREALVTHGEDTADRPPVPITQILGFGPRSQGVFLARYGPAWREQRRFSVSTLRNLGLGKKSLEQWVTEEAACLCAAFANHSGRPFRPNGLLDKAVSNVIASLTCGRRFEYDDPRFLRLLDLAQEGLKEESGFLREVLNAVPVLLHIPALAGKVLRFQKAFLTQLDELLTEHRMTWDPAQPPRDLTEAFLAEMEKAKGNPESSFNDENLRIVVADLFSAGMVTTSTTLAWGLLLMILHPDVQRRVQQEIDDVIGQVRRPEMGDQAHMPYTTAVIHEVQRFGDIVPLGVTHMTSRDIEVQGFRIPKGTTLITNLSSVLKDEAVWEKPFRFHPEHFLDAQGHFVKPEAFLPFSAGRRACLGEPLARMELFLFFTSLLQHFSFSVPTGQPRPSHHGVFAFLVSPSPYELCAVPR

O=C1C[C@@H](c2c[nH]c3ccc(F)cc23)C(=O)N1
Drug metabolism [1]: Metabolite_Detected
Drug metabolism [2]: Metabolite_Detected
fraction unbound at 48 h [3]: 0.286
Drug metabolism [4]: Metabolite_Detected
Drug metabolism [5]: Metabolite_Detected
Drug metabolism [6]: Metabolite_Detected
Drug metabolism [7]: Metabolite detected

O=C1CC(c2cccc3ccc(Cl)cc23)C(=O)N1 (centres undefined)
IC50 [8]: > 50 µM

N#Cc1ccc2[nH]cc(C3CC(=O)NC3=O)c2c1 (centres undefined)
IC50 [8]: 1.2 µM

O=C1C[C@H](c2c[nH]c3cc(Cl)c(F)cc23)C(=O)N1
IC50 [8]: 0.58 µM

O=C1CC(c2c[nH]c3ccc(Cl)cc23)C(=O)N1 (centres undefined)
IC50 [8]: 0.83 µM

O=C1C[C@H](c2c[nH]c3ccccc23)C(=O)N1
IC50 [9]: > 10 µM
fraction unbound [10]: 0.43
Vd [11]: 1.2 L/kg
efflux ratio [12]: 0.77
bioavailability [13]: 63%
clearance [14]: < 10 µL/min/mg
IC50 [15]: > 10 µM
Papp [16]: 28 ×10⁻⁶ cm/s
clearance [17]: 15.6 mL/min/kg
IC50 [18]: > 10 µM
bioavailability [19]: 65%
IC50 [20]: > 10 µM
fraction unbound [21]: 0.55
IC50 [22]: > 10 µM
half-life [23]: 58.2 min
clearance [24]: < 10 µL/min/mg

O=C1CC(c2cccc3cc(Cl)ccc23)C(=O)N1 (centres undefined)
IC50 [8]: > 50 µM

O=C1CC(c2c[nH]c3ccc(C(F)(F)F)cc23)C(=O)N1 (centres undefined)
IC50 [8]: 9.7 µM

O=C1C[C@@H](c2c[nH]c3ccccc23)C(=O)N1
IC50 [8]: 83 µM

O=C1C[C@@H](c2c[nH]c3cc(Cl)c(F)cc23)C(=O)N1
IC50 [8]: > 50 µM

COc1ccc2c(C3CC(=O)NC3=O)c[nH]c2c1 (centres undefined)
IC50 [8]: > 50 µM

O=C1C[C@H](c2c[nH]c3ccc(F)cc23)C(=O)N1
Drug metabolism [25]: Metabolite_Detected
fraction unbound at 48 h [3]: 0.449
AUC [26]: 3516 ng·h/mL
IC50 [27]: 200 nM
AUC(0-inf) [28]: 2270 ng·h/mL
remaining at 48 h [29]: 89%
remaining at 48 h [30]: 27%
AUC(0-inf) [31]: 696 ng·h/mL
remaining at 48 h [32]: 35%
AUC(0-inf) [33]: 6810 ng·h/mL
remaining at 48 h [34]: 30%
AUC [35]: 124 ng·h/mL
metabolised [36]: 39%
IC50 [37]: 7.3 µM
AUC [38]: 153 ng·h/mL
metabolised [39]: 61%
remaining at 48 h [40]: 93.5%

— ChEMBL document CHEMBL4052817 (J Med Chem, 2017)
